Published values collected from several papers.
Organism: Bacillus subtilis
Observed: microbial growth

Compound | method | strain | time | MIC
CCCCCCCC[P+](/C=C(/c1ccccc1)c1cc(Cl)ccc1O)(CCCCCCCC)CCCCCCCC | – | – | 21 h | > 80 µM
Cc1cc(/C=C2\Sc3ccccc3N2CCCN2CCCCC2)c2ccccc2[n+]1C.[I-] | broth dilution | 168 | – | 8 µg/mL
CNC(=O)c1cc(Oc2ccc(NC(=O)Nc3ccc(Cl)c(C(F)(F)F)c3)cc2)ccn1 | – | 168 | – | 5 µM
O=C(O)CN1C(=O)/C(=C/c2c3ccccc3c(-c3ccc(N(c4ccccc4)c4ccccc4)cc3)c3ccccc23)SC1=S | broth dilution | ATCC6633 | – | > 1000 µg/mL
C[n+]1c(/C=C/c2c[nH]c3ccccc23)cc(/C=C2\Sc3ccccc3N2CCCN2CCOCC2)c2ccccc21.[I-] | broth dilution | 168 | – | 8 µg/mL
O=C(O)c1ccc(-n2cc(/C=N/Nc3cccc(Cl)c3F)c(-c3ccc(F)cc3)n2)cc1 | – | ATCC6623 | – | 3.12 µg/mL
Brc1ccc(NCc2ccc(Oc3ccccn3)cc2)cc1 | – | – | – | > 3.1 µg/mL
O=C(O)c1cn(C2CC2)c2cc(N3CCNCC3)c(F)cc2c1=O | broth dilution | ATCC6633 | – | 0.03 µg/mL
c1ccc(NCc2ccc(Oc3ccccn3)cc2)cc1 | – | – | – | 1.6 µg/mL
O=C(O)c1ccc(-n2cc(/C=N/Nc3c(F)c(F)cc(F)c3F)c(-c3cccc(F)c3)n2)cc1 | – | ATCC6623 | – | 12.5 µg/mL
Clc1ccccc1NCc1ccc(Oc2ccccn2)cc1 | – | – | – | 1.8 µg/mL
O=C(O)c1ccc(-n2cc(/C=N/N(Cc3ccccc3)Cc3ccccc3)c(-c3ccc(F)cc3)n2)cc1 | – | ATCC6623 | – | 6.25 µg/mL
CC1CCN(CCCN2/C(=C/c3cc[n+](C)c4ccccc34)Sc3ccccc32)CC1.[I-] | broth dilution | 168 | – | 4 µg/mL
O=C(O)c1ccc(-n2cc(/C=N/Nc3cccc(Br)c3)c(-c3cccc(F)c3)n2)cc1 | – | ATCC6623 | – | 12.5 µg/mL
O=C1NC(=S)N/C1=C\c1ccc(-c2ccc(N(c3ccccc3)c3ccccc3)cc2)cc1 | broth dilution | ATCC6633 | – | > 1000 µg/mL
CCCCOC(=O)c1cc(O)c(O)c(O)c1 | broth dilution | ATCC6633 | – | > 200 µM
CCCC[P+](/C=C(/c1ccccc1)c1cc(Cl)ccc1O)(CCCC)CCCC | – | – | 21 h | 10 µM
O=C(O)c1cc(O)c(O)c(OC(=O)c2cc(O)c(O)c(O)c2)c1 | broth dilution | ATCC6633 | – | > 200 µM
CC1(C)CCC(C)(C)c2cc(C(=O)Nc3ccc(C(=O)O)cc3)ccc21 | broth dilution | – | 24 h | 50 to 100 µM
CC1=NN(CNC(=O)c2ccccc2)C(=O)C1=NNn1c(-c2ccccc2)nc2ccccc2c1=O | broth dilution | – | 24 h | 51.9 µM
COc1cccc(OC)c1C(=O)N[C@@H]1C(=O)N2[C@@H]1SC(C)(C)[C@@H]2C(=O)O | broth dilution | 168 | – | 0.625 µg/mL
CC1=NN(CNc2ccccn2)C(=O)C1=NNn1c(-c2ccccc2)nc2ccccc2c1=O | broth dilution | – | 24 h | 55.2 µM
Cc1cc(/C=C2\Sc3ccccc3N2CCCN2CCC(C)CC2)c2ccccc2[n+]1C.[I-] | broth dilution | 168 | – | 1 µg/mL

Compound | method | strain | time | MIC
O=C1NC(=S)S/C1=C\c1c2ccccc2c(-c2ccc(N(c3ccccc3)c3ccccc3)cc2)c2ccccc12 | broth dilution | ATCC6633 | – | > 1000 µg/mL
COc1ccc(NCc2ccc(Oc3ccccn3)cc2)cc1 | – | – | – | > 6.24 µg/mL
O=C(O)c1ccc(-n2cc(/C=N/N(c3ccccc3)c3ccccc3)c(-c3cccc(F)c3)n2)cc1 | – | ATCC6623 | – | 1.56 µg/mL
O=C1NC(=S)S/C1=C\c1ccc(-c2ccc(N(c3ccccc3)c3ccccc3)cc2)cc1 | broth dilution | ATCC6633 | – | 1000 µg/mL
C[n+]1c(/C=C/c2ccc(O)cc2)cc(/C=C2\Sc3ccccc3N2CCCN2CCOCC2)c2ccccc21.[I-] | broth dilution | 168 | – | 4 µg/mL
C/C=C(\C)c1cc(OC(=O)c2c(O)c(C)c(O)c(Cl)c2/C(C)=C/C)c(C)c(O)c1C(=O)O | broth dilution | BS01 | – | 32 µg/mL
CC1=NN(CNc2ccc(C(=O)O)cc2)C(=O)C1=NNn1c(-c2ccccc2)nc2ccccc2c1=O | broth dilution | – | 24 h | 50.5 µM
C[n+]1c(/C=C/c2c[nH]c3ccccc23)cc(/C=C2\Sc3ccccc3N2CCCN2CCCC2)c2ccccc21.[I-] | broth dilution | 168 | – | 2 µg/mL
N#Cc1ccc(N/N=C/c2cn(-c3ccc(C(=O)O)cc3)nc2-c2ccc(F)cc2)cc1 | – | ATCC6623 | – | 25 µg/mL
Clc1cccc(NCc2ccc(Oc3ccccn3)cc2)c1 | – | – | – | 1.8 µg/mL
CCCCCC[P+](/C=C(/c1ccccc1)c1cc(Cl)ccc1OC)(CCCCCC)CCCCCC | – | – | 21 h | 2 µM
CO[C@H]1O[C@H](COC(c2ccccc2)(c2ccccc2)c2ccccc2)[C@@H](OC(=O)c2ccc(C(C)(C)C)cc2)[C@H](OC(=O)c2ccc(C(C)(C)C)cc2)[C@H]1OC(=O)c1ccc(C(C)(C)C)cc1 | broth dilution | – | – | 1.25 µg/mL
CCC[P+](/C=C(/c1ccccc1)c1cc(Cl)ccc1O)(CCC)CCC | – | – | 21 h | > 40 µM
O=C(O)c1ccc(-n2cc(/C=N/N(c3ccccc3)c3ccccc3)c(-c3ccc(F)cc3)n2)cc1 | – | ATCC6623 | – | 1.56 µg/mL
CC1(C)S[C@@H]2[C@H](NC(=O)[C@H](N)c3ccccc3)C(=O)N2[C@H]1C(=O)O | broth dilution | BS01 | – | 0.13 µg/mL
CCCCCC/C=C\CCCCCCCCCc1cc(O)cc(O)c1 | broth dilution | 168 | – | > 64 µg/mL
C/C=C(\C)c1cc(O)c(C)c(OC(=O)c2c(C)c(Cl)c(O)c(Cl)c2O)c1 | broth dilution | BS01 | – | 2 µg/mL
O=C(O)c1ccc(-n2cc(/C=N/Nc3c(F)c(F)c(F)c(F)c3F)c(-c3cccc(F)c3)n2)cc1 | – | ATCC6623 | – | 6.25 µg/mL
CCCCCCC[P+](/C=C(/c1ccccc1)c1cc(Cl)ccc1O)(CCCCCCC)CCCCCCC | – | – | 21 h | 10 µM
O=C1NC(=S)N/C1=C\c1c2ccccc2c(-c2ccc(N(c3ccccc3)c3ccccc3)cc2)c2ccccc12 | broth dilution | ATCC6633 | – | > 1000 µg/mL
Fc1ccc(NCc2ccc(Oc3ccccn3)cc2)cc1 | – | – | – | 1.6 µg/mL
O=C(O)CN1C(=O)/C(=C/c2ccc(-c3ccc(N(c4ccccc4)c4ccccc4)cc3)c3ccccc23)SC1=S | broth dilution | ATCC6633 | – | 500 µg/mL
COc1cccc(NCc2ccc(Oc3ccccn3)cc2)c1 | – | – | – | 1.6 µg/mL
